Rows were chosen to be rich in hits. Some 4.9% of all compounds tested hit in one or more screens of this group.
APP 5'UTR act – activates APP 5'UTR luciferase reporter; SH-SY5Y APP 5'UTR luciferase reporter, luminescence; zero percent = DMSO vehicle wells; activation, % at 2 µM; 190,000 compounds, 1% hits;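 active = activation above a set limit, based on mean plus 3 SD of controls, cut at about 140% in these data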
STAT3 blocker – inhibitors of IL-6 induced STAT3 signaling; U3A cells, IL-6 STAT3-luciferase reporter, luminescence; host cell line lacks STAT1; inhibition, % at 5.5 µM; 190,000 compounds, 0.89% hits; AID 862;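 active = inhibition above the mean inhibition across all screened compounds plus 3 SD, cut at about 44% in these data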
STAT1 inh – inhibitors of IFN-gamma induced STAT1 signaling; inhibition, % at 5.5 µM; NIH 3T3 STAT1-luciferase reporter, luminescence; AID 920; 200,000 compounds, 0.35% hits;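 active = inhibition above a set limit, the mean inhibition across all tested compounds plus 3 SD, cut at about 34% in these data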
STAT1 act – activators of IFN-gamma induced STAT1 signaling | 200,000 compounds, 2.6% hits | activation (% of control), % at 5.5 µM | AID 932 | NIH 3T3 STAT1-luciferase reporter, luminescence; 100% = IFN-gamma alone, no compound;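 active = activation above the screen-wide mean activation plus 3 SD, cut at about 130% in these data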
STAT3 act – increases IL-6 driven STAT3 reporter signal | U3A cells, IL-6 STAT3-luciferase reporter, luminescence; 100% = signal with IL-6 EC80 alone | activation (% of control), % at 5.6 µM | 190,000 compounds, 0.91% hits;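 active = activation above the screen-wide mean of compound activation plus 3 SD, cut at about 130% in these data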
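Material: human U3A cells carrying STAT3-luciferase construct. Measured by: reporter luminescence signal. Timing: compound 1 h, then IL-6 6 h at 37 °C.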
NF-kB neuron act – raises NF-kB expression in human neuronal cells; NF-kB reporter expression; hits give high values; 190,000 compounds, 1.6% hits; fold change at 12.5 µM; in the data active = fold change above about 3.3
Numbers stand for hits; . = inactive; / = not tested or not shown.

SMILES	APP 5'UTR act	STAT3 blocker	STAT1 inh	STAT1 act	STAT3 act	NF-kB neuron act
O=C(N/N=C/C=C\c1ccco1)c1cccs1	.	.	.	129.6	.	.
CC(OC(=O)c1cc(S(=O)(=O)N(C)c2ccccc2)ccc1Cl)C(=O)Nc1ccc2c(c1)OCCO2 (configuration not stated)	.	.	.	.	.	.
CC(C)c1cc(C(=O)Nc2ccc3c(c2)OCO3)no1	145	.	.	.	.	6.4
Clc1ccc(-c2nnc(SCc3ccon3)o2)c(Cl)c1	144	.	.	141	.	9.7
Cc1ccc(NCCC(=O)c2cccs2)cc1C	.	.	.	142.6	.	.
Cc1ccc(S(=O)(=O)N2CCC(CN3C(=O)c4cccc5cccc(c45)C3=O)CC2)cc1	.	.	.	.	186	.
COCCNC(=O)CSc1cc(=O)n(C)c2cc(Cl)ccc12	.	.	.	.	.	.
Cc1cccc(NC(=O)c2ccc(COc3ccc4ccccc4c3)o2)n1	.	.	.	145	.	.
CCOc1ccc(C2=Nn3c(nnc3-c3ccccc3OC)SC2)cc1	.	.	.	.	145.5	.
COc1cc(C=O)ccc1OCc1ccc(Cl)nc1	.	.	.	136.5	.	/
O=C(Nc1ccc(N2CCOCC2)c(Cl)c1)c1c(F)c(F)c(F)c(F)c1F	.	.	.	.	.	.
Cc1ccsc1/C=N\NC(=O)c1n[nH]c2c1CCC2	.	.	.	.	.	4.8
C(=N\Nc1ccc2ccccc2n1)/c1ccc2c(c1)OCCO2	.	108.0	88.8	.	.	.
CCN1/C(=C/C=C/c2oc3ccc(-c4ccccc4)cc3[n+]2CC)Oc2ccc(-c3ccccc3)cc21	.	54	60	.	.	.
C/C(=N/OCO/N=C(/C)c1ccc(F)cc1)c1ccc(F)cc1	.	.	.	.	.	.
O=C(NC1CCCCC1)C(c1cc2c(cc1[N+](=O)[O-])OCO2)N1CCCCC1 (configuration not stated)	.	.	.	.	.	.
COc1ccc2nc(SCc3ccccc3C)nc(C)c2c1	.	.	.	.	.	.
CCOC(=O)c1c(C)[nH]c(C(=O)CSc2nccc(C)n2)c1C	.	.	.	132	.	.
Clc1ccc2oc(-c3ccccc3)cc(=NCCCN3CCOCC3)c2c1	.	.	.	146.6	.	.
CCOC(=O)C1CCCN(S(=O)(=O)c2cc(OCC(=O)NC3CCCCC3)c(C)cc2Cl)C1 (configuration not stated)	.	.	.	.	.	.
O=C(CCSCc1ccccc1Cl)N1CCN(c2cccc(Cl)c2)CC1	.	.	.	.	.	.
Cc1ccc(O)c(NC(=O)CCC2CCCCC2)c1	.	.	.	.	.	4.12
Cc1ccc(C2(c3noc(CN4CCC(c5ccncc5)CC4)n3)CCCC2)cc1	.	.	.	.	.	.
Cc1cc(C)nc(SCC(CSc2nc(C)cc(C)n2)C(=O)O)n1	.	.	.	.	.	.
Cn1cc(S(=O)(=O)c2ccccc2)n(C)c1=O	.	.	.	.	.	.
SMILES	APP 5'UTR act	STAT3 blocker	STAT1 inh	STAT1 act	STAT3 act	NF-kB neuron act
O=C(N/N=C/c1cccc(F)c1)c1c(O)c2c([nH]c1=O)CCCC2	142	.	.	.	.	.
CCCNC(=O)CN(C)CC(=O)Nc1ccccc1C#N	.	.	.	.	.	.
Cc1nnc(C)n1/N=C/c1ccccc1	.	.	.	.	.	.
C=CCNC(=O)C(=O)N/N=C/c1ccco1	.	.	.	.	.	.
CC(C)(C)C(=O)NC(=S)NCc1ccccc1	.	.	.	.	.	.
CC(=O)c1ccc(NC(=O)c2cnn3ccccc23)cc1	.	83	85	.	.	.
OC1CCN(c2c3c(nc4cc(-c5ccc(F)cc5)nn24)CCC3)CC1	.	.	.	.	.	.
CCOc1ccc(NC(=O)COc2ccccc2)c([N+](=O)[O-])c1	.	.	.	148	.	4.1
O=C(CCl)N1CCN2C(=O)c3ccccc3C12c1ccc(Cl)cc1 (configuration not stated)	.	.	.	.	.	.
S=C(NCCSCc1ccc(Cl)cc1Cl)Nc1ccccc1	.	.	.	.	.	.
S=C(Nc1ccccc1Oc1ccccc1)Nc1cccc(Cl)c1Cl	.	.	.	.	.	.
Cc1cccc(-c2nc(=S)c3c(o2)CCCC3)c1	.	.	.	139	.	.
FC(F)(F)c1ccc(Oc2ccc3cc(Br)ccc3c2)nc1	.	.	.	.	.	.
COc1ccc(N=C2C(=O)N3c4c(cccc42)C(C)=CC3(C)C)cc1	.	.	.	.	.	.
CC(=O)NC1C(=O)Nc2c(C)cc(C)cc21 (configuration not stated)	.	.	.	138	.	.
Cc1cccc(C)c1NC(=S)N(Cc1ccccc1)Cc1cccs1	.	.	.	.	.	.
CC(C)C(C(=O)O)N1CCS(=O)(=O)CC1 (configuration not stated)	.	.	.	.	.	.
O=C(N/N=C/c1cc2c(cc1Cl)OCO2)c1ccccn1	.	.	.	134	.	/
Cc1cccc2c(=O)c(C(=O)NCc3cccs3)c[nH]c12	.	.	.	135.5	.	/
Cc1ccc2nc3ccc(N4CCN(C)CC4)nn3c(=O)c2c1	.	.	.	136.6	.	.
O=S(=O)(c1ccc(F)cc1)N1CCN(c2ccc(-c3ccccc3)nn2)CC1	.	.	.	.	.	.
C/C(O)=C(/C#N)c1nc2ccccc2[nH]1	/	.	.	.	.	.
O=C(c1cnsn1)N1CCC(CO)(Cc2cccc(F)c2)CC1	.	.	.	133.3	.	/
COc1cc(/C=C/C(=O)c2ccc(O)cc2)ccc1OCC#N	.	.	.	.	.	3.72
CN(C)c1ccc(NC(=S)NC(=O)/C=C/c2ccc(Cl)cc2)cc1	.	.	.	142.1	.	.
SMILES	APP 5'UTR act	STAT3 blocker	STAT1 inh	STAT1 act	STAT3 act	NF-kB neuron act
Cc1ccccc1-c1nc(-c2ccccn2)no1	.	99	77	.	.	.
COc1ccc(CCNCc2ccc(OCc3ccc(Cl)nc3)c(OC)c2)cc1OC	.	.	.	.	.	.
COC(=O)c1c(C(=O)OC)c(-c2cccc(Cl)c2)n2c1CS(=O)C2 (configuration not stated)	.	.	.	.	.	.
CC(=O)N(/N=C1\Sc2ccccc2C1=O)c1cccc(C)c1	136	.	.	.	.	7.1
COc1ccc(NC(=O)c2csc3c2CCCC3)cc1	159	.	.	142	.	7.3
Clc1nc(-c2ccccn2)nc2scc(-c3ccccc3)c12	.	.	.	.	.	3.3
N#CCOC(=O)/C=C/c1ccc2c(c1)OCO2	.	.	.	.	.	.
Cc1ccc2nc3ccc(N4CCCCCCC4)nn3c(=O)c2c1	.	.	.	143.6	.	.
C/C(=N\NC(=O)Cc1csc(N2CCOCC2)n1)c1ccc(Cl)c(Cl)c1	.	.	.	.	.	.
N=C1C(c2nc3ccccc3[nH]2)=C(O)CN1NC(=O)COc1cccc(F)c1	.	.	.	.	.	.
Cc1ccc(/C=C/C(=O)c2ccc(N3CCOCC3)cc2)s1	.	.	.	135	.	.
